What was measured:
[1] = target: T1, Aldo-keto reductase family 1 member B1 (Homo sapiens, UniProt P15121); test: In vitro inhibition of recombinant human aldose reductase (ALR2)
Outline: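 Recombinant human ALR2 expressed in baculovirus-infected Sf9 cells, purified by dye-affinity chromatography. Assay at 37 °C: 100 mM sodium phosphate pH 6.2, 400 mM ammonium sulfate, 5 mU/mL enzyme, 0.1 mM NADPH. DMSO-dissolved compound preincubated 5 min, then 10 mM glyceraldehyde added; A340 decrease followed 6 min.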

[2] = target: T1, Aldo-keto reductase family 1 member B1; test: (§1) In vitro inhibitory activity against recombinant human aldose reductase (ALR2) was determined
[3] = Inhibitory activity on sorbital accumulation in human retinal cells was determined; format: functional, cell-based
Outline: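 ARPE-19 human retinal cells grown in MEM with 0.5% fetal calf serum plus 50 mM glucose. Compounds added in DMSO, then 16 h at 37 °C under 5% CO2. Cells lysed with 8% perchloric acid and neutralised with KOH. Sorbitol measured by colorimetric kit. IC50 taken as the concentration halving sorbitol accumulation; mean of three experiments.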

[4] = target: T1, Aldo-keto reductase family 1 member B1; test: as §1; remark: listed apart in the source
Outline: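 Recombinant hALR2 expressed in baculovirus-infected Sf9 cells, purified by affinity chromatography. Run at 37 °C in 100 mM sodium phosphate pH 6.2, 400 mM ammonium sulfate, 5 mU/mL enzyme, 0.1 mM NADPH. Compounds in DMSO preincubated 5 min. Started with 10 mM glyceraldehyde; A340 decrease read over 6 min.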

| inhibition [1] [%] | Structure (SMILES) | IC50 [2] [µM] | IC50 [3] [µM] | further results |
| --- | --- | --- | --- | --- |
| 38 | Oc1cc(Br)c(O)c(Oc2c(O)c(Br)c(Br)c(Br)c2Br)c1 |  |  |  |
| 0 | COc1cc(Br)c(Br)cc1Oc1cc(Br)c(Br)cc1OC |  |  |  |
|  | Oc1c(Oc2cc(Br)c(Br)c(Br)c2O)cc(Br)c(Br)c1Br | 5.7 | 1 |  |
|  | Oc1c(Oc2cc(Cl)c(Cl)c(Cl)c2O)cc(Cl)c(Cl)c1Cl | 3.2 | 0.24 |  |
| 46 | Oc1cc(Br)c(Br)cc1Oc1cc(Br)c(Br)cc1O |  |  |  |
|  | Oc1c(Br)cc(Br)cc1Oc1c(O)c(Br)c(Br)c(Br)c1Br |  | 3 | IC50 [4]: 6.4 µM |
| 0 | COc1c(Br)c(Br)c(Br)c(Br)c1Oc1cc(O)cc(Br)c1O |  |  |  |
|  | Oc1c(Oc2c(O)c(Br)c(Br)c(Br)c2Br)cc(Br)c(Br)c1Br | 5.5 | 7 |  |
| 0 | COc1c(Nc2cc(Br)c(Br)c(Br)c2OC)cc(Br)c(Br)c1Br |  |  |  |
|  | Oc1c(Oc2cc(Br)c(Br)c(Br)c2O)cc(F)c(Br)c1Br | 3.2 | 11 |  |
| 0 | CC(=O)Oc1c(Br)cc(Br)cc1Oc1c(Br)c(Br)c(Br)c(Br)c1OC(C)=O |  |  |  |
|  | Oc1c(Br)cc(Oc2cc(Br)c(Br)c(Br)c2O)c(O)c1Br | 4.4 | 8 |  |
| 18 | Oc1c(Nc2cc(Br)c(Br)c(Br)c2O)cc(Br)c(Br)c1Br |  |  |  |
|  | O=C(O)COc1c(Br)cc(Br)cc1Oc1c(Br)c(Br)c(Br)c(Br)c1OCC(=O)O | 25 |  |  |
| 0 | COC(=O)COc1c(Br)cc(Br)cc1Oc1c(Br)c(Br)c(Br)c(Br)c1OCC(=O)OC |  |  |  |
| 32 | Oc1ccc(Br)cc1Oc1cc(Br)ccc1O |  |  |  |
|  | O=C1NC(=O)[C@@]2(CCOc3ccc(F)cc32)N1 [SORBINIL] |  | 4 |  |
|  | Nc1c(Oc2cc(Br)c(Br)c(Br)c2O)cc(Br)c(Br)c1Br | 8.9 | 6 |  |
|  | COc1ccc2c(C(=S)N(C)CC(=O)O)cccc2c1C(F)(F)F [TOLRESTAT] |  | 0.02 |  |

| Structure (SMILES) | inhibition [1] [%] | IC50 [2] [µM] | IC50 [3] [µM] | further results |
| --- | --- | --- | --- | --- |
| COc1cc(Br)c(Br)c(Br)c1Oc1cc(Br)cc(Br)c1OC | 0 |  |  |  |
| COc1c(Br)cc(Br)cc1Oc1c(Br)c(Br)c(Br)c(Br)c1OC | 0 |  |  |  |
| Oc1c(Br)cc(Br)cc1Oc1c(Br)cc(Br)c(Br)c1O | 25 |  |  |  |
| Oc1cc(Br)c(Br)c(Br)c1Oc1cc(Br)cc(Br)c1O | 0 |  |  |  |

Reference: ChEMBL document CHEMBL1144884, “Synthesis, activity, and molecular modeling studies of novel human aldose reductase inhibitors based on a marine natural product” (J Med Chem, 2003)
